Data on ten compounds can be found in ChEMBL document CHEMBL4706718, “1,2,4-Oxadiazole-Bearing Pyrazoles as Metabolically Stable Modulators of Store-Operated Calcium Entry” (ACS Med Chem Lett, 2021).

Data set [1] can be described thus: Stability in CD-1 mouse liver microsomes assessed as parent compound remaining at 50 uM measured after 60 mins by HPLC-UV analysis. Format: ADME, Microsome. Conditions: read-out: Stabilty. Background: Liver microsomes are a subcellular fraction often used to study metabolism.
Data set [2] in a line: Stability in CD-1 mouse liver S9 fraction assessed as parent compound remaining at 50 uM measured after 60 mins by HPLC-UV analysis. Type of data set: ADME, subcellular. Conditions: read-out: Stabilty. The method, boiled down: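 Incubated in mouse liver MLS9 fraction supplemented with NADPH. Residual parent substrate measured after 1 h. Three independent experiments, mean ± SEM.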

The subject of data set [3] is HEK. As to the kind of experiment: Activation of SOCE channel in tBhQ-treated HEK cells assessed as increase in AUC of calcium entry at 10 uM preincubated for 600 secs followed by calcium addition by Fura-2 AM by fluorescence microscopic analysis. Type of data set: cell-based. Conditions: Homo sapiens, filed as activator, time 600.0 sec. The method, boiled down: (§1)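 HEK cells; intracellular Ca2+ stores emptied with tBhQ (50 μM) in the presence of compound at 10 μM. After 600 s, Ca2+ added and intracellular Ca2+ followed by Fura-2 fluorescence microscopy. SOCE given as percent activity vs control; peak amplitude, AUC and slope of the Ca2+ rise evaluated. Traces average 200 cells over three independent experiments; Mann–Whitney U test vs control.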

The subject of data set [4] is HEK. The data set is described as follows: Activation of SOCE channel in […] assessed as increase in calcium entry in resting cells at 10 uM […] by Fura-2 AM by fluorescence microscopic analysis. Format: cell-based. Conditions: Homo sapiens.
Data set [5] can be described thus: Cytotoxicity against HEK cells assessed as cell viability at 10 uM measured after 24 hrs by MTT assay relative to control. Conditions: human, read-out: Activity. Format: cell-based. The method, boiled down:
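MTT viability assay in HEK cells with compound at 10 μM.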
On the technique in general: Formazan colour is commonly taken as a measure of viable cells.

In data set [6] the test system is HEK. The data set is described as follows: Inhibition of SOCE channel in tBhQ-treated HEK cells assessed as reduction in calcium entry by measuring residual activity at 10 uM preincubated for 600 secs followed by calcium addition by Fura-2 AM by fluorescence microscopic analysis relative to control. Type of data set: cell-based. To be noted: Homo sapiens, time 600.0 sec. The method in brief:
as §1

Structures are written as SMILES. The source made the active and inactive calls. The rule behind the calls is not given here.

Take `COc1ccc(OC)c(-c2ccc(NC(=O)c3ccncc3F)cc2)c1`: the remaining at 1 h, 50 µM in data set [1] amounted to 15%.

With `Cc1ccc(S(=O)(=O)Nc2ccc(-n3ncc(-c4nc(C)no4)c3C(F)(F)F)cc2)cc1`, the remaining at 1 h, 50 µM in data set [2] was found to be 76%.

For `CCOC(=O)c1cnn(-c2ccc(NC(=O)C(Cl)=C(Cl)Cl)cc2)c1C(F)(F)F`, the remaining at 1 h, 50 µM in data set [2] came out at 43%.

For the compound `Cc1noc(-c2cnn(-c3ccc(NC(=O)c4c(C)noc4C)cc3)c2C(F)(F)F)n1`, the remaining at 1 h, 50 µM in data set [2] turned out to be 99%.

For `Cc1noc(-c2cnn(-c3ccc(NC(=O)c4ccc(C#N)c(F)c4)cc3)c2C(F)(F)F)n1`, in data set [2], the remaining at 1 h, 50 µM was 73%.

Consider `CCCC(C)OC(=O)c1cnn(-c2ccc(-n3cc(-c4cccc(C(=O)O)c4)nn3)cc2)c1C(F)(F)F` (stereo not drawn), for which the remaining at 1 h, 50 µM in data set [2] turned out to be 74%.

In the case of `CCCCCC(=O)Nc1ccc(-n2ncc(-c3nc(C)no3)c2C(F)(F)F)cc1`, the outcome in data set [3] was Active. The result in data set [4] was inactive. The viability at 24 h, 10 µM in data set [5] was determined as 88.5%. For the same compound, the remaining at 1 h, 50 µM in data set [2] came to 91%.

For `Cc1noc(-c2cnn(-c3ccc(NC(=O)c4ccc([N+](=O)[O-])cc4)cc3)c2C(F)(F)F)n1`, the remaining at 1 h, 50 µM in data set [2] was over 99%.

As for `Cc1noc(-c2cnn(-c3ccc(NC(=O)c4ccco4)cc3)c2C(F)(F)F)n1`, the Activity in data set [6] came to 61.1%.

Take `Cc1noc(-c2cnn(-c3ccc(NC(=O)c4c(F)cccc4F)cc3)c2C(F)(F)F)n1`: the remaining at 1 h, 50 µM in data set [2] was over 99%.
